The target in assay [1] is T1, Chromosome-associated kinesin KIF4A (Homo sapiens) (UniProt O95239).
T1 sequence (whole entry): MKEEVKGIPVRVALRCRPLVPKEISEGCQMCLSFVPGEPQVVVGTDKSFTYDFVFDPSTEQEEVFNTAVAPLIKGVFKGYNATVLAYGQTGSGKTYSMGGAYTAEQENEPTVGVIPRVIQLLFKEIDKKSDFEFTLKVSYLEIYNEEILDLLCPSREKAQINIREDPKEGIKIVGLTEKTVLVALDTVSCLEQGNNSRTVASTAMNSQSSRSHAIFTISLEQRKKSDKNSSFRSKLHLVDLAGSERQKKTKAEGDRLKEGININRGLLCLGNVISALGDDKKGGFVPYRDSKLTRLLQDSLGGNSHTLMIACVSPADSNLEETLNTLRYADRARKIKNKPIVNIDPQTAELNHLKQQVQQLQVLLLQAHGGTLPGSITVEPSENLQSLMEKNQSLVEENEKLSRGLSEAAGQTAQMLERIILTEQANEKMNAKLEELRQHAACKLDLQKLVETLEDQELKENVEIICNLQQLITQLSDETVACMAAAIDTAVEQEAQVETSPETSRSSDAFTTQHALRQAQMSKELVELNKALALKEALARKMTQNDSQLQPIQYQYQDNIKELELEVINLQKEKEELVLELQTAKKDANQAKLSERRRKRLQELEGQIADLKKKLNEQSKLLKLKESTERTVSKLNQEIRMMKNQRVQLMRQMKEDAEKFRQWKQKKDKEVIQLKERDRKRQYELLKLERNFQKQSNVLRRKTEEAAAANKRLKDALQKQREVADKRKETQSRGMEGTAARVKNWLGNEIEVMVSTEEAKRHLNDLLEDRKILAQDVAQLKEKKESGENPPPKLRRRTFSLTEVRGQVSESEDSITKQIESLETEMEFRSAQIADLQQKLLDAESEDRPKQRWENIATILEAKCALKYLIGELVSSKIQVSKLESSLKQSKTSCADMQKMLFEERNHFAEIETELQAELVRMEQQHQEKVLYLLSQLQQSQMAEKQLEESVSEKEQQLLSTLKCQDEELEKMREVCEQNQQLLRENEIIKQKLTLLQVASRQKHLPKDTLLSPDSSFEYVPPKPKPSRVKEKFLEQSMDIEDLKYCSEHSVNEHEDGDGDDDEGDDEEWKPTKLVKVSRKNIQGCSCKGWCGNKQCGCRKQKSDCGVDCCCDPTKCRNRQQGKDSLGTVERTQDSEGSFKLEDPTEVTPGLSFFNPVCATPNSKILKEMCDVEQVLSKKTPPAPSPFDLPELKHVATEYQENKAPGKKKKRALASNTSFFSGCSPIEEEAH
Nature of the assay: Inhibition of KIF-4 ATPase activity at 20 uM.

Assay [2] deals with HeLa. Nature of the assay: Cytotoxicity against human HeLa cells after 48 hrs […]. The assay is classed as functional, cell-based. The settings on record: Homo sapiens, HeLa, 48 h.
Assay [3] concerns HeLa. The assay is described as follows: Cell cycle arrest in human HeLa cells assessed as accumulation at M phase at 36 uM after 20 hrs by DAPI staining relative to taxol. To be noted: in the assay text read “at 32 uM” for “at 36 uM”. The assay is classed as functional. In a few lines: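 HeLa cells were exposed to compound for 20 h and scored for M-phase arrest. Mitotic index was expressed as a percentage of the induction given by 0.1 μM taxol.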

pIC50: −log10 of the molar value. Calls of active or inactive are those of the source. No cut-off for these calls is given here.

The term pIC50 denotes the IC50 on a negative log10 scale, so that one unit is a factor of ten. A higher pIC50 goes with a small IC50. Turning to `FC(F)(F)c1ccc2[nH]c3ccccc3c2c1`, in assay [1], the inhibition entry was “inactive”. Further, in the assay with HeLa [2], the pIC50 was 4.85. In the assay with HeLa [3], the Activity came out at 57%.
As to `FC(F)(F)c1ccc2c(c1)[nH]c1ccccc12`, the inhibition entry in assay [1] is “inactive”. This molecule gave a pIC50 in the assay on HeLa [2] of 4.96.
`CC(C)(C)c1ccc2c(c1)[nH]c1ccccc12`: the inhibition result in assay [1] was “inactive”. In the assay on HeLa [2], this molecule showed a pIC50 of 4.40. Besides, in the assay on HeLa [3], the Activity stood at 37%.

The values are drawn from ChEMBL document CHEMBL1177716, “Kinesin spindle protein (KSP) inhibitors with 2,3-fused indole scaffolds” (J Med Chem, 2010).
